TRPC6 inh – blocks the mouse TRPC6 cation channel. 1.1% of 310,000 active. AID 2553. Q61143. B-score at 10 µM. HEK293-TRPC6, membrane potential dye, ACh-evoked depolarization; active compounds read low;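 active = B-score under library mean minus 3 SD, initial fluorescence not abnormally high, positive integrated signal ratio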;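 note: B-score derived from integrated fluorescence ratio over the kinetic read; more negative B-score means stronger inhibition of depolarization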
Kir21 inh – blocks the mouse Kir2.1 inward-rectifier potassium channel; P35561; B-score at 10 µM; 0.85% of 310,000 active; HEK293-Kir2.1, FluxOR thallium flux fluorescence; active compounds read low;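 active = fluorescence ratio B-score at or below minus 3 SD of library scores, with starting-brightness B-score within 2 SD, cut at about -4.2 in these data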;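 note: channel flux triggered by added potassium and thallium sulfate stimulus; B-score of peak minus minimum fluorescence over baseline after thallium stimulus; more negative B-score means stronger Kir2.1 block with less thallium influx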
TRPC4 PAM – TRPC4 (mouse) allosteric potentiation. Q9QUQ5. HEK293 TRPC4beta/mu-opioid, DAMGO EC20, Fluo-4 Ca2+ flux; active compounds read high. 0.42% of 310,000 active. B-score at 10 µM;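 active = B-score of calcium response area above 5 SD of library B-scores, with initial fluorescence ratio within 5 SD of library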
Target sequence (Q9QUQ5 whole entry, looked up): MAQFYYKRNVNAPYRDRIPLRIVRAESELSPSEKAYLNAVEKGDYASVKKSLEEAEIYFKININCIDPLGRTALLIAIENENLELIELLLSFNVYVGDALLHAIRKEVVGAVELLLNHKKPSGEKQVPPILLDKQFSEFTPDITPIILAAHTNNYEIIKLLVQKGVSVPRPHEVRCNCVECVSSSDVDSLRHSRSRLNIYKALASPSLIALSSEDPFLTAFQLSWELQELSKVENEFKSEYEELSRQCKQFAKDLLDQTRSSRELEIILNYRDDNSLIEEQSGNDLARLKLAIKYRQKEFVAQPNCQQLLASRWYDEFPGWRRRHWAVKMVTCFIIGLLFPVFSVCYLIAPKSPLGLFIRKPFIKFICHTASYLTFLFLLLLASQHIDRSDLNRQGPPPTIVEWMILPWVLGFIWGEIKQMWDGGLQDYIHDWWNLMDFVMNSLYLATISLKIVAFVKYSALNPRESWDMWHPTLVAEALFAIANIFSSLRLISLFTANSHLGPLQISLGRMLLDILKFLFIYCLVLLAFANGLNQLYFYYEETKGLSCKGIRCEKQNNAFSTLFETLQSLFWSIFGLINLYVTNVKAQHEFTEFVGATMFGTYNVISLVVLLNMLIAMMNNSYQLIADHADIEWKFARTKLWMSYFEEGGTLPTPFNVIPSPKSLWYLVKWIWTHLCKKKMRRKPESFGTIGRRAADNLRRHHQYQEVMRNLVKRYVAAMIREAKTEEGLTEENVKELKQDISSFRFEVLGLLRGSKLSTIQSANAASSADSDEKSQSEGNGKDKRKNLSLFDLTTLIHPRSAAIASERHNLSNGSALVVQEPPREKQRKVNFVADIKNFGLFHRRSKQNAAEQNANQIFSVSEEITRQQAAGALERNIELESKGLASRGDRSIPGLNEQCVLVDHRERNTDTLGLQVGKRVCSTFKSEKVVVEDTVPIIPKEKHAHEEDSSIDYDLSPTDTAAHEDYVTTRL
TRPC4 agonist – activators of mouse TRPC4 channel; AID 2237; HEK293 TRPC4beta/mu-opioid, Fluo4 calcium fluorescence; active compounds read high; Q9QUQ5; 0.49% of 310,000 active; B-score at 10 µM;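 active = B-score above 5 SD of library B-scores, and initial fluorescence ratio not above library mean plus 5 SD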;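 note: positive B-score marks a calcium rise read as TRPC4 activation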
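Test system: HEK293 cells stably co-expressing mouse TRPC4beta and mu-opioid receptor | Schedule: Fluo4 dye loading 45 min at room temperature, 110 s recording | Measured by: Kinetic Fluo4 calcium fluorescence, 5 s baseline at 1 Hz | Evaluation: B score of integrated ratio | Controls: Buffer (low) and maximal DAMGO (high)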
TRPC4 inh – blocks the mouse TRPC4 cation channel; AID 2247; 0.39% of 300,000 active; B-score at 10 µM; HEK293 TRPC4beta/mu-opioid, DAMGO-evoked Fluo4 calcium flux; active compounds read low;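 active = B-score over 3 SD under the library average, no early fluorescence shift, positive overall ratio signal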
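Material: HEK293 cells with stable TRPC4beta plus mu-opioid receptor expression; probe or stimulus: DAMGO in two steps, submaximal then maximal; technique: Fluo4 calcium fluorescence by kinetic imaging, 5 s 1 Hz baseline; measure: integrated fluorescence ratio relative to baseline, converted to per-well B score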
TRPC6 activator – mouse TRPC6 channel activation | Q61143 | HEK293-TRPC6 membrane potential dye fluorescence; active compounds read high | B-score at 10 µM | 0.13% of 310,000 active;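 active = B-score of the integrated fluorescence ratio above library mean plus 3 SD, and starting fluorescence ratio within library mean plus 5 SD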;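 note: higher score means more depolarization so channel activation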
Each line names hits and unclear results; the compound was inactive in the other large screens. Compounds with a hit are over-represented: about 2.9% of the library has one in this group of screens.

NS(=O)(=O)c1ccc(NC(=O)C(Sc2ccccc2)c2ccccc2)cc1 (configuration not stated)	none
CCC(=O)c1ccc(OCC(O)CNCCc2ccc(Cl)cc2)cc1 (configuration not stated)	TRPC4 agonist 59
CCCCCCCCCCCC(=O)NC(C(=O)O)C(O)c1ccccc1 (configuration not stated)	TRPC4 inh -6
COc1ccc(OC)c(CN2CCN(C(=O)c3ccc(F)cc3)CC2)c1	none
COc1ccc(C2Nc3ccccc3C(=O)N2Cc2ccco2)cc1COc1ccc(NC(C)=O)cc1 (configuration not stated)	TRPC4 agonist 110
CCOC(=O)c1c(NC(=O)c2ccccc2C)sc2c1CC(C)(C)OC2	TRPC4 PAM 11
O=C(O)c1ccccc1NS(=O)(=O)c1cccc2nsnc12	none
CCOc1ccccc1NC(=O)C(NCC1CCCCC1)c1ccccc1 (configuration not stated)	none
CCN(CC)CC(=O)Nc1ccc2c(c1)N(C(=O)CN(CC)CC)c1ccccc1CC2	none
O=C(CNCC1CCCCC1)Nc1ccc(OC(F)(F)F)cc1	TRPC4 agonist 43
Cc1ccc(OCC(=O)N(C)CCc2ccccn2)cc1	TRPC4 agonist 89
O=C(c1ccc(CS(=O)c2cccc(Cl)c2)o1)N1CCCCCC1 (configuration not stated)	none
COc1ccc(Br)cc1CN(C)CC(=O)NCCc1ccccc1	Kir21 inh -5.5
NS(=O)(=O)c1ccc2nc(-c3ccccc3)c(-c3ccccc3)nc2c1	none
Cc1cc(Cl)ccc1OC(C)C(=O)Nc1ccccc1N1CCOCC1 (configuration not stated)	TRPC4 PAM 22
COc1ccccc1-c1cc(C(F)(F)F)n2ncc(C(=O)N3CCc4ccccc4C3)c2n1	none
Cc1ccc(NC(=O)CN2CCN(Cc3ccccc3)CC2)cc1Cl	none
O=c1oc(Nc2cccc(F)c2)nc2ccccc12	none
COc1ccc2c(c1)N(S(=O)(=O)c1ccccc1)CCC2=O	Kir21 inh -6.51
CN1CCCC(OC(=O)c2cc(Br)ccc2Cl)C1 (configuration not stated)	TRPC4 PAM 10, TRPC4 agonist 126
CCCCN(C)CCCNC(=O)C1CCC(CNS(=O)(=O)c2c(C)cc(C)cc2C)CC1 (configuration not stated)	TRPC4 PAM 12
O=C1CSC(c2cccnc2)N1C1CCCCC1 (configuration not stated)	none
CNC(=S)N/N=C/c1cn(Cc2ccc(F)cc2)c2ccccc12	TRPC4 PAM 11
CCCN(CCC)CCCNC(=O)c1cc2c(-c3ccc(OC)c(OC)c3)nn(C)c2s1	TRPC4 agonist 114
COc1ccc(NC(=O)N2CCC(CO)(CC3CCCCO3)CC2)c(OC)c1 (configuration not stated)	none
COCC(C)NC(C(=O)Nc1ccc(C)c(Cl)c1)c1ccccc1 (configuration not stated)	TRPC4 agonist 59
COc1ccc(Cn2c(=N)c(C(=O)NC3CCCCC3)cc3c(=O)n4ccccc4nc32)cc1	none
c1ccc(CNc2nc(-c3cccs3)nc3ccccc23)nc1	TRPC4 inh -6
CN(C(=O)CCn1c(=S)oc2ccccc21)c1ccc(F)cc1	Kir21 inh -5.6
OC(COc1ccccc1)CN1C2=NCCCN2c2ccccc21 (configuration not stated)	TRPC4 inh -5
COc1cc(C)c(S(=O)(=O)N2CCCC2)cc1C	none
CCOC(=O)C1=NN(c2ccccc2C)C2=NC(C)=C(C(=O)OC)C(c3cccc(OC)c3)N12 (configuration not stated)	TRPC4 inh -5
O=C(NCC(=O)N1CCOCC1)c1ccccc1	none
CN1CCc2c(C#N)c(N3CCCCC3)nc(NCc3ccccc3)c2C1	TRPC4 PAM 13
CCCS(=O)(=O)c1c(S(=O)(=O)CCC)c2ccc(C(N)=O)cn2c1C(=O)c1ccc(F)cc1	none
C=CCOC(=O)C1=C[C@@H](c2ccc(C(F)(F)F)cc2)[C@H](CCCO)[C@@H](OCC)O1	none
COc1cccc(C(C)N(C)Cc2nc(-c3ccoc3)oc2C)c1 (configuration not stated)	none
CCOc1ccccc1NC(=O)CSc1nc2c(c(=O)n1C)SC(C)C2 (configuration not stated)	Kir21 inh -5.5
Cc1nc(Cl)nc(N(C)c2ccccc2)c1[N+](=O)[O-]	TRPC4 inh -6
c1ccc2c(N3CCCCC3)nc(N3CCOCC3)nc2c1	TRPC4 inh -9
COc1cccc(C(=O)OC2CCCN(C)C2)c1 (configuration not stated)	TRPC4 agonist 129
CCN(Cc1ccccc1)S(=O)(=O)c1cn(C)cn1	none
O=C(O)CN1C2=NCCCN2c2ccccc21	none
COc1ccc(CN2CCN(C(=O)c3ccc(F)cc3)CC2)c(OC)c1	TRPC4 inh -6
COCCCNC(=O)c1cc2c(-c3cccc(OC)c3)nn(C)c2s1	none
O=C(COc1ccccc1)NC1CCN(Cc2ccccc2)CC1	none
CC(NC(=O)/C(C#N)=C/c1ccc([N+](=O)[O-])o1)c1ccccc1 (configuration not stated)	Kir21 inh -7.7
CCCCS(=O)(=O)N1CCCC(C(=O)NCC2CCCO2)C1 (configuration not stated)	TRPC4 agonist 85
CC(=O)c1ccc(N2CCN(C(=O)c3cc4c(s3)CCCC4)CC2)cc1	TRPC4 PAM 10
CCCc1ccc(OCc2ccc(C(=O)N3CCCC3)o2)cc1	TRPC4 PAM 26
OC(COCc1ccc(Cl)cc1)CN1CCN(CC(O)COCc2ccc(Cl)cc2)CC1 (configuration not stated)	Kir21 inh -4.9
COc1cc(/C=C2\SC(N3CCC(C)CC3)=NC2=O)ccc1O	TRPC4 inh -6
COc1ccc(C(OCC(O)CNCCc2ccccc2)c2ccc(OC)cc2)cc1 (configuration not stated)	Kir21 inh -6.66
CCC(C)NC(=S)N(Cc1cc2cc(C)ccc2n2nnnc12)CC(C)(C)NC(C)C (configuration not stated)	none
COc1cc(/C=C2\CCC/C(=C\c3ccc(O)c(OC)c3)C2=O)ccc1O	TRPC4 inh -6
CCCCN(CC)CCNC(=O)c1cc2c(-c3ccc(Cl)cc3)nn(C)c2s1	TRPC4 agonist 94
NC(=O)c1ccc(NC(=O)COC(=O)CCC(=O)c2ccc(Cl)cc2)cc1	none
CN1CCCC(OC(=O)c2cc(Cl)ccc2Cl)C1 (configuration not stated)	TRPC4 PAM 13, TRPC4 agonist 65

Screening data as filed in PubChem BioAssay.
